Measured values published in publication PMC7839861 (Journal for Immunotherapy of Cancer, 2021).

Tested on: MC38 tumors
Experiment: Transcriptional
Assay type: in vivo, mouse
Conditions: 2 mg/kg ip Q3D x3
How it was run: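 hCD137 C57BL/6J mice bearing sc MC38 tumors (1 x 10^6 cells) were randomized at about 240 mm3. Groups received vehicle, 15 mg/kg test compound or 15 mg/kg enantiomeric non-binding control iv, or 2 mg/kg anti-CD137 agonist antibody ip, Q3D for 3 doses. Tumors were harvested 1 hr after the last dose. RNA (100 ng/tumor) was profiled on the nCounter mouse PanCancer IO 360 panel, and FFPE sections were stained for mouse CD8 with HRP detection.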

B1: anti-CD137 agonist antibody: anti-CD137 agonist antibody, a commercially available urelumab analog (antibody, V domains shown)
VH: QVQLQQWGAGLLKPSETLSLTCAVYGGSFSGYYWSWIRQSPEKGLEWIGEINHGGYVTYNPSLESRVTISVDTSKNQFSLKLSSVTAADTAVYYCARDYGPGNYDWYFDLWGRGTLVTVSS
VL: EIVLTQSPATLSLSPGERATLSCRASQSVSSYLAWYQQKPGQAPRLLIYDASNRATGIPARFSGSGSGTDFTLTISSLEPEDFAVYYCQQRSNWPPALTFGGGTKVEIK
- T cell infiltration of tumors, histological analysis (CD8 IHC): notably increased
